This is a sample that favours compounds with a hit; in the whole collection about 1.2% have one here.
Runt-CBFb FRET: inhibitors of RUNX1 Runt–CBFb binding, primary screen, biochemical, FRET, Cerulean-Runt, Venus-CBFb, uHTS | Cerulean-Runt/Venus-CBFb FRET ratio 530/480, 1 h | inhibition, % at 20 µM | 0.46% of 220,000 active;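 active = inhibition over about 50% at 20 µM in the single-dose screen, limit read from the data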;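 note: 0% = DMSO wells and 100% = excess unlabeled CBFb competitor control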
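Buffer or medium: Tris pH 7.5 buffer with BSA. Assay system: Cerulean-labeled Runt domain protein. Amount: each fluorescent fusion protein 100 nM. Read-out basis: loss of energy transfer signal. Incubation: 1 h compound exposure, room temperature. Probe or stimulus: Venus-CBFb binding partner, 100 nM. Detection: FRET, excitation 422 nm, emission at 530 and 480 nm.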
CaV13 FRET inh: Disruptors of the CACNA1D IQ motif to Ca2+-dependent inactivation inhibitor domain association, primary screening, Förster resonance energy transfer in intact living …; HEK cells, CFP/YFP FRET ICDI-IQ, plate reader, 10 min; percent FRET-ratio fall versus neutral wells; inhibition, % at 12.3 µM; 0.098% of 340,000 active;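 active = mean replicate inhibition of at least 30% and at least 1% of replicates passing that level; inconclusive = only one of the two criteria is met; inactive = neither criterion is met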;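 note: 0% = median of the neutral control wells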
RanGTP-Impb inh: inhibitors of RanGTP-importin-beta interaction, primary screen, biochemical, FRET, CFP-Ran, YFP-importin-beta, homogeneous | cell-free CFP-Ran/YFP-importin-beta FRET ratio | inhibition, % (concentration not given with the values) | 1.1% of 300,000 active | AID 2216, 2009;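 active = more than half of the replicate wells show a fall in the fluorescence ratio signal beyond about 16%, limit read from the data, passing the limit was not always enough; inconclusive = exactly half of the replicate wells pass the set limit; inactive = fewer than half of replicates pass the limit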;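 note: 0% = DMSO wells and 100% = Ran loaded with GDP instead of GTP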
Runt-SMMHC FRET: inhibitors of RUNX1 Runt–CBFb-SMMHC binding, primary screen, biochemical, FRET, Cerulean-Runt, Venus-CBFb-SMMHC, uHTS. Runt-related transcription factor 1 (Homo sapiens) + Core-binding factor subunit beta …. 0.74% of 220,000 active. AID 1434, 2008. Cerulean-Runt/Venus-CBFb-SMMHC FRET ratio 530/480, 1 h. inhibition, % at 20 µM;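 active = mean inhibition across duplicate retests at 20 µM reaching about 50%, limit read from the data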;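 note: 0% = DMSO wells and 100% = wells with excess untagged CBFb-SMMHC; inhibitors lower the FRET ratio by blocking Runt binding to CBFb-SMMHC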
YIC FRET counter: YIC intramolecular FRET probe signal interference, dose response, counter-screen for RanGTP-importin-beta inhibitor project, biochemical, fluorescence FRET; shares compounds with RanGTP-Impb inh; Purified YIC probe, intramolecular FRET ratio YFP/CFP; IC50, µM; 40% of 1,000 active; AID 435026, 2010;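 active = fitted half-maximal inhibitory concentration no more than tenfold above the top dose tested; inconclusive = flat fit with 30 to 70% activity, or poor fit; inactive = half-maximal concentration beyond tenfold above the top dose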
* = called active by the depositor; u = inconclusive; x = not tested or not shown.

SMILES	Runt-CBFb FRET	CaV13 FRET inh	RanGTP-Impb inh	Runt-SMMHC FRET	YIC FRET counter
C=CCn1c(O)c(C(CC)=NCCc2ccccc2)c(=O)[nH]c1=O	-1	-3	0	0	x
N#Cc1c(/N=C/c2ccc(O)cc2O)sc2c1C1CCN2CC1	64*	-5	39*	59*	>26
O=C1NC(=O)N(Cc2ccccc2)C(=O)/C1=C\N1CCCc2ccccc21	37	-5	27*	48	>50
CCCCC1(CCC)C(=O)NC(=S)NC1=O	x	-5	x	x	x
C=CCn1c(O)c(C(C)=NCCc2ccccc2)c(=O)[nH]c1=O	1	-5	23*	-4	>50
O=C1NC(=O)C(=CN2CCc3ccccc32)C(=O)N1	4	-6	u	5	x
COc1ccc(CC(C)Nc2cccc(F)c2)cc1 (stereo not given)	x	-20	2	x	x
Cn1c(O)c(/C=C/C=Nc2ccccc2)c(=O)n(C)c1=S	15	-7	0	-12	x

From PubChem BioAssay
